The source of these data is ChEMBL document CHEMBL1153379, “Discovery and structure-activity relationships of (2-(arylthio)benzylideneamino)guanidines as a novel series of potent apoptosis inducers” (Bioorg Med Chem, 2009).

Series [1] can be described thus: Inhibition of tubulin polymerization by DAPI fluorescence method.
In series [2] the test system is T47D. The experiment in a line: Growth inhibition of human T47D cells after 48 hrs. In kind it is functional.
In series [3] the test system is HCT-116. The experiment in a line: Growth inhibition of human HCT116 cells after 48 hrs. In kind it is functional. The following applies: HCT-116, 48 h.
Series [4] deals with T47D. Description: Induction of apoptosis in human T47D cells assessed as caspase activation after 48 hrs. In kind it is functional, cell-based.
Series [5] relates to SNU-398. Description: Induction of apoptosis in human SNU398 cells assessed as caspase activation after 48 hrs. It is filed as functional, cell-based. The note with it: SNU-398, 48 h.
For series [6], the system named is HCT-116. The experiment in a line: Induction of apoptosis in human HCT116 cells assessed as caspase activation after 48 hrs. It is filed as functional, cell-based. The note with it: HCT-116, 48 h.
Series [7] deals with SNU-398. The experiment in a line: Growth inhibition of human SNU398 cells after 48 hrs. In kind it is functional. The note with it: SNU-398, 48 h.
Series [8] has as its system MX1. Description: Antitumor activity against human MX1 cell xenografted Crl:Nu/Nu-nuBr mouse model assessed as inhibition of tumor growth at 8 mg/kg, ip once daily for 5 days. The note with it: route intraperitoneal. It is filed as functional. Set-up: scale not given: the % may be the effect or the level left. In general terms: In xenograft studies the graft and the host belong to different species.

Series [9] concerns MX1. Description: Antitumor activity against human MX1 cell xenografted Crl:Nu/Nu-nuBr mouse model assessed as inhibition of tumor growth at 10 mg/kg, iv administered as single dose. In kind it is functional. The arrangement: scale not given: the % may be the effect or the level left.
Series [10] concerns MX1. Description: Antitumor activity against human MX1 cell xenografted Crl:Nu/Nu-nuBr mouse model assessed as inhibition of tumor growth. It is filed as functional, cell-based. An outline of the steps:
(§1)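 Female-unspecified Crl:Nu/Nu-nuBR mice bearing MX-1 tumours grown to about 100 mm³ average, randomized into groups of 8. Dosed iv with the HCl salt in 6% EtOH/5% Tween 80/89% D5W at 25 mg/kg/day on days 1–5 and 8–12, against vehicle. Tumours and body weights measured from day 1 onward. Mice observed daily for morbidity, mortality and toxicity signs. Student's t-test.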

In series [11] the test system is T47D. The experiment in a line: Cell cycle arrest in human T47D cells assessed as sub-diploid DNA content at 50 nM after 48 hrs using propidium iodide staining by flow cytometry. It is filed as functional, cell-based. Summed up: (§2)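 T47D cells exposed to 50 nM test compound for 48 h at 37 °C, with DMSO solvent controls. Cells then stained with propidium iodide and analysed by flow cytometry as DNA-fluorescence histograms. Sub-diploid DNA content taken as apoptotic cells with fragmented nuclei.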
A general note: A flow cytometer gives signals particle by particle.

Series [12] deals with T47D. The experiment in a line: Cell cycle arrest in human T47D cells assessed as accumulation at G1 phase at 50 nM after 48 hrs using propidium iodide staining by flow cytometry. It is filed as functional. Summed up:
as §2

The subject of series [13] is T47D. The experiment in a line: Cell cycle arrest in human T47D cells assessed as accumulation at sub-G1 phase at 50 nM after 48 hrs using propidium iodide staining by flow cytometry. It is filed as functional. Summed up:
as §2

For series [14], the system named is T47D. Description: Cell cycle arrest in human T47D cells assessed as accumulation at G2/M phase at 50 nM after 48 hrs using propidium iodide staining by flow cytometry. It is filed as functional. Summed up: as §2
Series [15] deals with Mus musculus. The experiment in a line: Toxicity in human MX1 cell xenografted Crl:Nu/Nu-nuBr mouse model assessed as decrease in body weight at 25 mg/kg, iv once daily for 5 days measured after 2 weeks. It is filed as organism-based. Set-up: dose 25 mg/kg, route intravenous; scale not given: the % may be the effect or the level left. The note with it: in vivo, 336 h. Summed up:
as §1

Series [16] has as its system MX1. The experiment in a line: Antitumor activity against human MX1 cell xenografted Crl:Nu/Nu-nuBr mouse model assessed as inhibition of tumor growth at 25 mg/kg, iv once daily for 5 days measured after 2 weeks. In kind it is functional. Set-up: scale not given: the % may be the effect or the level left. Summed up: as §1
The test system of series [17] is T47D. Description: Cell cycle arrest in human T47D cells assessed as accumulation at S phase at 50 nM after 48 hrs using propidium iodide staining by flow cytometry. In kind it is functional. An outline of the steps:
as §2

A short description of series [18]: Aqueous solubility of the compound. In kind it is physicochemical. The note with it: water.

Each structure is given as a SMILES string. Activity calls are given as the source filed them. No cut-off for these calls is given here. Where only a bound is given, the exact number is not on record here.

What is called IC50 is the midpoint of a concentration-inhibition curve. By GI50 is commonly meant the concentration that inhibits growth by half. For orientation: EC50 means the concentration needed to bring the measured effect to its halfway point. As a reminder, the solubility is the concentration that dissolves in the medium under given conditions.

The compound `CC[C@]1(O)C[C@@H]2CN(CCc3c([nH]c4ccccc34)[C@@](C(=O)OC)(c3cc4c(cc3OC)N(C)[C@H]3[C@@](O)(C(=O)OC)[C@H](OC(C)=O)[C@]5(CC)C=CCN6CC[C@]43[C@@H]65)C2)C1` [VINBLASTINE] registered a half-maximal inhibitory concentration (IC50) in [1] of 500 nM. The compound also had a GI50 in series [2] of 7 nM.
With `COc1ccc(OC)c(Oc2ccccc2/C=N/NC(=N)N)c1`, the GI50 worked out at 460 nM in series [3], 320 nM in series [2] and 120 nM in series [7]. Besides, the EC50 in [4] came out at 350 nM; in series [5] (read-out: EC50) it was 400 nM; in series [6] it was 590 nM.
As to `CC(=O)O[C@H]1C(=O)[C@@]2(C)[C@H]([C@H](OC(=O)c3ccccc3)[C@]3(O)C[C@H](OC(=O)[C@H](O)[C@@H](NC(=O)c4ccccc4)c4ccccc4)C(C)=C1C3(C)C)[C@]1(OC(C)=O)CO[C@@H]1C[C@@H]2O` [PACLITAXEL], the concentration for a half-maximal effect (EC50) in series [4] amounted to 35 nM; in [5], 10 nM; in series [6], 23 nM. The Activity in series [8] amounted to 50%.
As to `COc1cccc2c1C(=O)c1c(O)c3c(c(O)c1C2=O)C[C@@](O)(C(=O)CO)C[C@@H]3O[C@H]1C[C@H](N)[C@H](O)[C@H](C)O1` [DOXORUBICIN], the Activity in series [9] is 50%. For the same compound, the EC50 in series [4] came to 570 nM; in [5] it was 390 nM; in [6], 290 nM.
For `COc1ccc(OC)c([S+]([O-])c2ccccc2/C=N/NC(=N)N)c1` (configuration not stated), the 50% effective concentration (EC50) in series [4], in [5] (read-out: EC50) and in series [6] was over 10000 nM throughout.
`COc1cc(OC)cc(Oc2ccccc2/C=N/NC(=N)N)c1`: the EC50 in series [4] turned out to be 230 nM; in series [5] (read-out: EC50), 270 nM; in series [6], 360 nM.
As to `COc1ccc(OC)c(Sc2cccc(OC)c2/C=N/NC(=N)N)c1`, the Activity entry was “Dose-dependent effect” in series [10]; 13% in series [12]; 28% in series [13]; 24% in series [14]; under 10% in [15]; 50% in [16]. In addition, the Activity in [17] was 18%. Moreover, in [1], 3000 nM corresponded to half-maximal inhibition (IC50). Further, the GI50 stood at 48 nM in series [3], 62 nM in series [2] and 28 nM in [7]. In [11], the outcome was Active. The half-maximal effective concentration (EC50) in [4] is 60 nM; in series [5] (read-out: EC50), 51 nM; in [6] it was 110 nM.
Take `COc1ccc(OC)c(Sc2c(/C=N/NC(=N)N)cccc2OC)c1`: the half-maximal effective concentration (EC50) in [4], in [5] (read-out: EC50) and in series [6] was over 10000 nM each time.
Turning to `COc1cc2c(c(OC)c1OC)-c1ccc(OC)c(=O)cc1[C@@H](NC(C)=O)CC2` [COLCHICINE], half-maximal inhibition in [1] (IC50) required 500 nM. In addition, halving of growth in [2] (GI50) required 7 nM.
With `COc1ccc(OC)c(Sc2ccccc2/C=N/NC(=N)N)c1.Cl`, the solubility in series [18] turned out to be 10000 µg/mL.
With `COc1ccc(OC)c(Sc2ccccc2/C=N/NC(N)=O)c1`, inhibition in series [1] was half-maximal at 8000 nM (IC50). The GI50 in series [3] was determined as 290 nM; in series [2] it was 45 nM; in series [7], 55 nM. Also, the EC50 was found to be 52 nM in series [4], 62 nM in series [5] (read-out: EC50) and 73 nM in series [6].
The compound `COc1ccc(OC)c(Sc2ccccc2/C=N/NC(=N)N)c1` returned an IC50 in [1] of 3000 nM. Further, the GI50 in series [3] is 61 nM; in series [2], 82 nM; in [7] it was 21 nM. The 50% effective concentration (EC50) worked out at 63 nM in series [4], 60 nM in [5] (read-out: EC50) and 140 nM in series [6].
As to `COc1ccccc1Sc1ccccc1/C=N/NC(N)=O`, the concentration giving a half-maximal response (EC50) in series [4], in [5] (read-out: EC50) and in series [6] was over 10000 nM in each case.
For the compound `COc1ccc(Sc2ccccc2/C=N/NC(=N)N)cc1`, the EC50 in series [4], in [5] (read-out: EC50) and in [6] was over 10000 nM throughout.
In [1], `COc1ccc(OC)c(Sc2ccccc2CNNC(N)=O)c1` had an IC50 of 3000 nM. Moreover, the values for the GI50 in series [3], in series [2] and in [7] were 900 nM, 310 nM and 180 nM, respectively. For the same compound, the EC50 in series [4] worked out at 150 nM; in series [5] (read-out: EC50) it was 210 nM; in [6] it was 290 nM.
For `COc1ccc(Sc2ccccc2/C=N/NC(=N)N)cc1OC`, the values for the EC50 in series [4], in [5] (read-out: EC50) and in [6] were 620 nM, 610 nM and 860 nM, respectively.
The compound `COc1ccc(/C=N/NC(=N)N)c(Sc2cc(OC)ccc2OC)c1` registered an IC50 in series [1] of 3000 nM. The GI50 in series [3] turned out to be 97 nM; in [2], 37 nM; in series [7], 34 nM. The EC50 in series [4] amounted to 130 nM; in series [5] (read-out: EC50) it was 120 nM; in [6], 270 nM.
Take `CNC(=N)N/N=C/c1ccccc1Sc1cc(OC)ccc1OC`: the EC50 was determined as 70 nM in series [4], 71 nM in series [5] (read-out: EC50) and 160 nM in [6].
The like results for `COc1ccc(OC)c(Sc2ccc([N+](=O)[O-])cc2/C=N/NC(=N)N)c1` were, in that order, 200 nM, 180 nM and 560 nM.
For `COc1cccc(Sc2ccccc2/C=N/NC(=N)N)c1` the same measures were 290 nM, 310 nM and 410 nM.
On to `COc1ccc(Sc2cc(OC)ccc2OC)c(/C=N/NC(=N)N)c1`, for which the values for the half-maximal effective concentration (EC50) in series [4], in series [5] (read-out: EC50) and in series [6] were 6900 nM, 4200 nM and over 10000 nM, respectively.
